Most compounds without a hit are left out; they make up all but 1% or so of the library.
IMP-1 inh = inhibitors of Pseudomonas aeruginosa IMP-1 metallo-beta-lactamase. purified IMP-1, nitrocefin hydrolysis, epi-absorbance fluorescence. inhibition, % at 5.6 µM. hit rate 0.45% among 290,000. AID 1556;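 active = inhibition above the mean plus 3 SD of all compounds in the same screening run, cut at about 4.5% in these data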;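 also: 0% = IMP-1 with DMSO and 100% = DMSO wells lacking enzyme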
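system = purified recombinant IMP-1 beta-lactamase | amount = 0.2 nM IMP-1, as dispensed | medium = HEPES buffer pH 7.1 with ZnSO4 and Brij 35 | times = 25 °C, 15 min preincubation, 25 min reaction | detection = plate fluorescence quenching by hydrolysis product, ex 480/em 530 nm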
PDI turbidity = inhibitors of human protein disulfide isomerase. AID 588391. hit rate 0.052% among 350,000. inhibition, % at 10 µM. P07237. PDI insulin aggregation turbidity, A650, 90 min;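 active = mean inhibition across replicates of 30% or more, whatever share of single replicates reach that level; inconclusive = mean inhibition below 30% while every single replicate reaches 30%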
Target sequence (P07237 whole entry, looked up): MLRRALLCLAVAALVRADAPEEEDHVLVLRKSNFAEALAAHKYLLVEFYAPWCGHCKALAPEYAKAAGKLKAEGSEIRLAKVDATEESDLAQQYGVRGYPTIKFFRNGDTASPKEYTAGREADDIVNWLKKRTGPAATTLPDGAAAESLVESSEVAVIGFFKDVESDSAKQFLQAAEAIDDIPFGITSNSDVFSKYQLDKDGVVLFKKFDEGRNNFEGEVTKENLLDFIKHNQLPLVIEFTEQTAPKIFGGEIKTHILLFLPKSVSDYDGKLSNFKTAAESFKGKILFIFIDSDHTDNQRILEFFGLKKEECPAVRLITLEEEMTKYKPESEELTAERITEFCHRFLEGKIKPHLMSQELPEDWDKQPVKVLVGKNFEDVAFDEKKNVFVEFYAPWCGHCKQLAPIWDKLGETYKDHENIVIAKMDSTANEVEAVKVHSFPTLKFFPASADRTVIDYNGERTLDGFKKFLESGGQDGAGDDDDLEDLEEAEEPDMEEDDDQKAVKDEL
VIM-2 inh = inhibitors of Pseudomonas aeruginosa VIM-2 metallo-beta-lactamase; purified VIM-2, nitrocefin hydrolysis, epi-absorbance fluorescence; inhibition, % at 5.6 µM; hit rate 0.89% among 290,000; AID 1527;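 active = inhibition above the mean of all tested compounds plus 3 SD, cutoff set per screening run, cut at about 7.5% in these data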;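 also: red hydrolysis product quenches plate fluorescence so inhibitors raise well fluorescence; 0% = enzyme with DMSO and 100% = DMSO without enzyme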
ERp5 block = blocks human ERp5 reductase activity on insulin. Q15084. ERp5 insulin aggregation, absorbance 650 nm, 90 min. inhibition, % at 9.99 µM. hit rate 0.05% among 350,000. AID 651711;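 active = mean replicate inhibition above about 25%, with every replicate also reaching it, limit read from the data, passing the limit was not always enough; inconclusive = only one of those two criteria met; inactive = neither criterion met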
PvdQ acylase = P. aeruginosa PvdQ acylase inhibition; purified PvdQ acylase, fluorescence plate reader; hit rate 0.063% among 340,000; inhibition, % at 10 µM; in the data active = inhibition above about 30%, passing the limit was not always enough; inconclusive = no clear call, values can overlap the other calls;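 also: 0% = vehicle neutral wells and 100% = reference inhibitor wells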
PglD DTNB = blocks C. jejuni PglD acetyltransferase activity; purified PglD enzyme, DTNB colorimetric CoA detection; inhibition, % at 12.5 µM; hit rate 0.098% among 360,000; in the data active = inhibition above about 16%, passing the limit was not always enough; inconclusive = no clear call, values can overlap the other calls
* hit, by the source's call; ? = inconclusive; nt = no result shown.

SMILES	IMP-1 inh	PDI turbidity	VIM-2 inh	ERp5 block	PvdQ acylase	PglD DTNB
Cc1[nH]n(-c2ccc([N+](=O)[O-])cc2)c(=O)c1/C=N/N1CCOCC1	-0.2	-13.8	-3.1	1.3	17.9	nt
CC(Oc1cc2oc(=O)c3c(c2cc1Cl)CCC3)C(=O)NCCCN1CCOCC1 (stereo unspecified)	-2.4	1.8	-1.2	1.6	-12.4	-2.5
Cc1ccc(N/C(CSC(N)=O)=N\S(=O)(=O)c2ccc(C)cc2)cc1	5.0*	-8.5	-1.3	nt	-10.0	2.2
C[C@@H]1CN([C@H](C)CO)C(=O)CCCn2cc(nn2)CO[C@H]1CN(C)Cc1ccc(Cl)c(Cl)c1	nt	nt	nt	6.4	nt	-9.8
Cc1noc(C)c1NC(=O)N(C)C[C@@H]1OCCCC[C@@H](C)Oc2ccc(NS(=O)(=O)c3c(C)noc3C)cc2C(=O)N([C@@H](C)CO)C[C@H]1C	nt	nt	nt	3.2	nt	-0.5
CC(C)NC(=O)Nc1ccc2c(c1)C(=O)N([C@@H](C)CO)C[C@H](C)[C@@H](CN(C)C(=O)Nc1ccccc1)OCCCC[C@H](C)O2	nt	nt	nt	-2.5	nt	0.2
Cc1cc(=O)[nH]c2c(N=Nc3ccc(O)cc3)c(N)nn12	6.4*	7.6	1.7	5.3	-1.9	-2.5
O=S(=O)(c1ccc(F)cc1)N1CCCCN2[C@H](CO)[C@H](c3ccc(C#CC4CCCC4)cc3)[C@H]2C1	nt	nt	nt	0.1	nt	0.3
COc1ccc(-c2cc(C(F)(F)F)n3nc(C(=O)NCc4ccco4)cc3n2)cc1OC	-0.6	1.6	8.7*	nt	-8.5	1.1
CN(C)CC#Cc1ccc([C@H]2[C@H]3CN(C(=O)C4CC4)CCCCN3[C@H]2CO)cc1	nt	nt	nt	-0.4	nt	2.8
CSc1nc(NCc2ccccc2)c2c3c(sc2n1)CN(C)CC3	-0.4	-2.1	3.6	nt	-3.1	4.0
COc1ccc(OC)c(S(=O)(=O)N(C)CC(=O)N2CCN(c3ccc(F)cc3)CC2)c1	0.2	-0.9	0.6	nt	-0.1	-3.2
CN1C(=S)NC(C)(C)CC1(C)c1ccc(O)cc1O (stereo unspecified)	-2.8	0.2	8.3*	nt	-11.2	0.1
OC[C@H]1[C@H](c2ccc(C#Cc3ccccc3F)cc2)[C@H]2CN(Cc3cncnc3)CCCCN21	nt	nt	nt	0.9	nt	-1.2
C#CCOCCOCCOCCNc1nc(N2CCN(C(=O)[C@H]([C@@H](C)CC)n3cc([C@@H](N)CO)nn3)CC2)nc(N2CCN(C(=O)[C@H](CCCCN)n3cc([C@@H](N)C(C)CC)nn3)CC2)n1 (stereo partly specified)	13.8*	4.2	-1.0	-5.6	-9.9	0.1
C[C@H](CO)N1C[C@H](C)[C@H](CN(C)CC2CC2)Oc2c(NS(C)(=O)=O)cccc2C1=O	nt	nt	nt	1.6	nt	4.3
O=C(Cn1c2ccccc2c2nc3n(c(=O)c21)CCCS3)Nc1ccccc1	0.1	0.7	1.4	-11.5	-6.1	-5.0
CCCCCNC(=O)c1cn(CC)c2cc(N3CCN(C)CC3)c(F)cc2c1=O	0.5	5.0	2.9	4.9	-0.2	-5.9
COc1ccccc1OCCC(=O)OCC(=O)c1c(N)n(C)c(=O)n(C)c1=O	-5.2	10.7	-3.7	-7.1	31.9*	-0.6
O=C(NCC[C@H]1CC[C@@H](NS(=O)(=O)Cc2ccccc2)[C@@H](CO)O1)C1CCCC1	nt	nt	nt	0.8	nt	-2.5
C#CCNC(=O)C1=C[C@@H](C(C)(C)C)[C@H](CCCO)[C@@H](OCC)O1	nt	nt	nt	-1.3	nt	nt
CC(=O)OCCNc1cc(N2CCN(C)CC2)c2noc3c2c1C(=O)c1ccccc1-3	-0.8	1.8	8.2*	3.0	14.0	-1.0
O=c1cc(CSc2nnnn2-c2ccc(O)cc2)nc2sccn12	-1.4	38.9*	-0.9	-0.2	-12.1	-3.5
C[C@@H]1CN([C@H](C)CO)C(=O)Cc2cc(NC(=O)NC3CCCCC3)ccc2O[C@@H]1CN(C)Cc1ccc(-c2ccccc2)cc1	nt	nt	nt	-13.6	nt	2.0
COc1cc2ncnc(NCCCN3CCOCC3)c2cc1OC	0.8	5.4	2.7	1.8	-9.3	nt
SMILES	IMP-1 inh	PDI turbidity	VIM-2 inh	ERp5 block	PvdQ acylase	PglD DTNB
O=S1(=O)CCOC[C@H](c2ccccc2)N1Cc1cccc(Cl)c1	2.2	-1.6	1.3	-6.5	43.3*	-1.3
CCC(=O)N1C[C@H](C)[C@H](OC)CN(C)C(=O)c2ccc(NC(=O)c3ccccc3)cc2OC[C@@H]1C	nt	nt	nt	0.3	nt	-1.1
Cc1n[nH]c(=S)n1/N=C/c1ccc(-c2ccccc2[N+](=O)[O-])o1	-3.2	-0.8	0.7	nt	6.3	8.5
O=C(/C=C/c1ccccc1Cl)c1ccc(O)cc1	-2.8	?	-1.9	-0.9	-10.4	-1.0
CCOC(=O)N1CCc2[nH]c3ccc(C)cc3c2C1	-2.7	-3.8	8.8*	5.9	2.0	-0.8
COC(=O)c1c(NC(=O)c2ccnn2C)sc(C)c1C	4.7*	7.3	0.2	nt	-3.5	-2.9
Nc1cccc2c1C(=O)N(CCOc1ccccc1F)C2=O	6.8*	-4.5	0.6	-4.1	-10.1	0.4
COc1ccc2c3c(n(C)c2c1)[C@H](CO)N(S(C)(=O)=O)CC31CN(C(=O)C2CCC2)C1	nt	nt	nt	0.2	nt	nt
COCCNc1nc(SC)nc2sc3c(c12)CCN(C)C3	-0.1	1.5	9.8*	-3.6	-1.4	-2.9
CC(C)NC(=O)N(C)C[C@H]1Oc2ccc(NS(=O)(=O)c3ccc(F)cc3)cc2C(=O)N([C@@H](C)CO)C[C@@H]1C	nt	nt	nt	nt	nt	6.1
C[C@H](CO)N1C[C@H](C)[C@@H](CN(C)S(=O)(=O)c2cn(C)cn2)Oc2ccc(NC(=O)c3ccncc3)cc2CC1=O	nt	nt	nt	64.6*	nt	-1.4
O=C(NC1CCCCCCC1)c1cc([N+](=O)[O-])ccc1Cl	-3.3	1.9	-4.9	-1.1	42.3*	4.9
CN(C)CC(=O)Nc1ccc2c(c1)[C@H]1C[C@@H](CC(=O)NC3CCCCC3)O[C@H](CO)[C@H]1O2	nt	nt	nt	-11.6	nt	1.1
Cc1cccc(-n2c(-c3ccco3)n[nH]c2=S)c1	-1.1	16.9	18.8*	nt	-4.3	1.3
COc1ccc(-c2nc3c(c(SCC(=O)N4CCOCC4)n2)Cc2c(CO)cnc(C)c2O3)cc1	6.3*	4.8	5.6	4.8	-2.9	-2.7
COc1ccc(S(=O)(=O)NCCN2CCOCC2)cc1Br	-0.2	-1.2	-0.4	-1.6	-21.1	7.2
